# KCNK3 block: human KCNK3 channel inhibitors, primary screen, CHO cells, FluxOR thallium flux, B-score | B-score at 10 µM | FluxOR fluorescence; stronger effect = lower value | hit rate 0.84% among 340,000 | Potassium channel subfamily K member 3 (Homo sapiens), O14649;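 active = B-score under library mean minus 4 SD, starting fluorescence ratio at most library mean plus 5 SD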;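 also: more negative B-score means stronger inhibition of thallium flux through KCNK3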
# KCNQ1 pot: potentiators or activators of KCNQ1 channel, primary screen, cell-based, thallium flux, high-throughput | CHO-K1 KCNQ1, thallium flux FluxOR fluorescence; stronger effect = higher value | hit rate 0.35% among 310,000 | B-score at 10 µM | Potassium voltage-gated channel subfamily KQT member 1 (Homo sapiens), P51787 | AID 2648, 2010;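 active = fluorescence ratio B-score, a plate-corrected score, at least three library SD, with initial intensity B-score within 5 SD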
#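 Assay system: CHO-K1 cells stably expressing KCNQ1; Medium: assay buffer with matched DMSO; Also added: K+/Tl+ depolarizing stimulus; Dosing: single dose; Timing: dye 90 min, compound 20 min, room temperature; Measured by: kinetic FluxOR thallium fluorescence, 10-s 1-Hz baseline, 110-s post-stimulus read; Read-out: peak-minus-minimum fluorescence over initial fluorescence, negative-control normalized, B-scored.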
# KCNK9 block: KCNK9 potassium channel inhibitors, primary screen, HEK293 cells, thallium flux; Potassium channel subfamily K member 9 (Homo sapiens), Q9NPC2; FluxOR thallium flux fluorescence; stronger effect = lower value; B-score at 10 µM; hit rate 1.2% among 310,000;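 active = ratio B-score over 3 SD below the library mean, with starting fluorescence within 5 SD of its mean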;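 also: negative B-score means less thallium flux so channel inhibition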
# Target sequence (Q9NPC2 whole entry, looked up): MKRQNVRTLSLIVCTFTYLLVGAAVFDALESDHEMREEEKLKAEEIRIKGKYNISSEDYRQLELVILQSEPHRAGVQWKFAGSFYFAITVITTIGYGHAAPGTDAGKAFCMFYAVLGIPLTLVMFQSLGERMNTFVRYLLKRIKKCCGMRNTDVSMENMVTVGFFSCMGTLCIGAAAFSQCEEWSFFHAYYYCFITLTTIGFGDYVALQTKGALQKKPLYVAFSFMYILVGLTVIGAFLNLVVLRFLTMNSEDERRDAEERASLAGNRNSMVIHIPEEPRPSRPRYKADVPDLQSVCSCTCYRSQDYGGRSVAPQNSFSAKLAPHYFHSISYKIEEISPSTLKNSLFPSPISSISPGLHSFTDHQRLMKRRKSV
# hERG rescue: hERG rescue from dofetilide block, primary screen, cell-based, CHO-hERG, FluxOR thallium flux, dofetilide IC70; Voltage-gated inwardly rectifying potassium channel KCNH2 (Homo sapiens), Q12809; activation (rescue from dofetilide block), less the hit threshold, % at 10 µM; hit rate 0.51% among 310,000; dofetilide IC70 present;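 active = activation above the mean of controls blocked by dofetilide plus 5 SD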;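 also: thallium influx through hERG after potassium depolarization seen as dye fluorescence rise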
# KCNQ1 inh: inhibitors of human KCNQ1 channel, primary screen, cell-based, thallium flux, high-throughput | Potassium voltage-gated channel subfamily KQT member 1 (Homo sapiens), P51787 | CHO-K1 KCNQ1, FluxOR thallium flux fluorescence; stronger effect = higher value | B-score at 10 µM | hit rate 1.3% among 310,000;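 active = compounds whose thallium flux B-score, printed positive for inhibition, exceeds three library SD while starting fluorescence stays within three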;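 also: channel opened by potassium depolarization with thallium stimulus after 20 min compound exposure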
# Kir21 block: inhibitors of mouse Kir2.1 inward-rectifier potassium channel. Inward rectifier potassium channel 2 (Mus musculus), P35561. HEK293-Kir2.1, FluxOR thallium flux fluorescence; stronger effect = lower value. B-score at 10 µM. hit rate 0.85% among 310,000. AID 1672, 2009;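 active = fluorescence ratio B-score at or below minus 3 SD of library scores, with starting-brightness B-score within 2 SD, cut at about -4.2 in these data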;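 also: channel flux triggered by added potassium and thallium sulfate stimulus; B-score of peak minus minimum fluorescence over baseline after thallium stimulus; more negative B-score means stronger Kir2.1 block with less thallium influx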
# KCNK9 inh conf: KCNK9 potassium channel inhibitors, confirmation, HEK293 cells, thallium flux, duplicate. AID 492992, 2010. inhibition, % at 10 µM. FluxOR thallium flux fluorescence. shares compounds with KCNK9 block. hit rate 43% among 4,900;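 active = thallium signal inhibited by more than 5 SD of the compound-free buffer control wells, on both duplicate plates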;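 also: 0% = assay buffer control wells without compound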
# Kir2-1 spec: mouse Kir2.1 channel inhibition, confirmation, selectivity assay for KCNK9 modulator project, cell-based, HEK293, thallium flux; hit rate 4% among 4,900; shares compounds with KCNK9 block; AID 492993, 2010; Kir2.1 cells, FluxOR thallium flux fluorescence; inhibition, % at 10 µM;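 active = thallium signal drop more than 5 SD beyond the mean of the no-compound control wells, seen in both duplicate plates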;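 also: signal is fluorescence rise after thallium addition divided by baseline fluorescence; plate controls were assay buffer only for no effect and full block by chlorpromazine control for full effect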
# KCNK9 uninduced: thallium flux in non-induced HEK293 cells, confirmation, counter-screen for KCNK9 inhibitor project, cell-based, second counter screen, non-induced KCNK9-HEK293; shares compounds with KCNK9 block; FluxOR thallium flux; inhibition, % at 10 µM; hit rate 40% among 4,900;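 active = thallium signal drop beyond 5 SD of the untreated control mean, on both duplicate plates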;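 also: plate controls were buffer only IC0 wells for no effect and SID17386958 at its maximal inhibitory level for full effect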
# * hit, by the source's call; i = inactive; . = no result shown. Most compounds without a hit are left out; they make up all but 3.7% or so of the library.
SMILES,KCNK3 block,KCNQ1 pot,KCNK9 block,hERG rescue,KCNQ1 inh,Kir21 block,KCNK9 inh conf,Kir2-1 spec,KCNK9 uninduced
COC(=O)C1CCN(S(=O)(=O)c2ccc(Br)s2)CC1,i,.,.,.,.,.,.,.,.
O=C(COc1ccccc1)Nc1nnc(-c2ccc3c(c2)CCCC3)o1,i,i,i,-17,i,-2.1,.,.,.
CCOc1cc(C)c(C(C)C)cc1S(=O)(=O)n1cnc(C)c1,i,i,i,-6,i,-0.41,i,i,i
Cc1ccc(NC(=O)CSc2nc3[nH]ncc3c(=O)[nH]2)cc1Cl,i,i,i,-13,i,2.2,.,.,.
Nc1ccc(O)c2ccccc12,.,i,i,-34,i,0.01,.,.,.
COc1ccc(Br)cc1CNc1ccc(N2CCOCC2)cc1,i,i,i,-8,i,0.48,.,.,.
COc1ccc(N=Cc2sc(O)c3ccccc23)cc1,i,i,i,-8,i,-1.1,.,.,.
c1ccc2oc(-c3csc(NCC4CCCO4)n3)cc2c1 (stereo not drawn),i,i,i,-7,i,0.38,i,i,i
CCCn1c(C)cc(C(=O)CSc2nc3ccccc3c(=O)n2Cc2ccco2)c1C,i,i,i,-2,i,-0.14,i,i,i
Cc1cc(C)c(OCC(=O)Nc2ccccc2N2CCCCC2)c(C)c1,i,i,i,-10,i,0.85,.,.,.
CC(=O)Nc1nc(-c2ccc3c(c2)OCO3)cs1,i,i,i,-6,i,0.04,.,.,.
Cc1nnc(SCC(=O)Nc2cc(C(F)(F)F)ccc2N2CCOCC2)o1,i,i,i,-2,i,0.89,.,.,.
CC(C)(C)n1nnnc1C(c1ccc(C(F)(F)F)cc1)N(Cc1ccccc1)Cc1ccco1 (stereo not drawn),i,i,-11*,-4,6*,0.74,52%*,i,33%*
CCn1c(=O)c2cc(C(=O)N(C)CC(OC)OC)sc2c2ccccc21,i,i,i,-8,i,0.68,.,.,.
CCc1cc(-c2n[nH]c(C)c2-c2ccccc2Cl)c(O)cc1OC,i,i,i,-4,i,-0.42,.,.,.
COc1cccc(N=Nc2ccc(O)c3ncccc23)c1,i,i,i,16*,i,-0.46,i,i,i
Cc1ccc(NC(=O)C(C)N2C(=O)c3ccccc3C2=O)cc1C (stereo not drawn),i,i,i,-7,i,-0.04,.,.,.
CCOC(=O)[C@@H]1[C@H]2COc3ccc(Br)cc3[C@@H]2N2C(=O)N(c3ccccc3)C(=O)[C@@]12C,i,i,-9*,-3,i,-0.3,52%*,i,30%*
CCC(C)(C)c1ccc(OCCCC[n+]2cccc(C)c2)c(C(C)(C)CC)c1,i,i,-9.4*,-29,10*,-6.4*,38%*,66%*,28%*
CCC(C)n1c(SCC(=O)NC(=O)Nc2ccc3c(c2)OCCO3)nc2ccccc2c1=O (stereo not drawn),-8.7*,i,-15*,-2,i,0.1,50%*,i,30%*
O=c1oc2ccccc2cc1-c1csc(NN=C2CCCCC2)n1,i,i,i,-7,i,0.09,i,i,i
N#Cc1ccc(Oc2ccc(C#N)c(C#N)c2)cc1C#N,i,.,.,.,.,.,.,.,.
Cc1ccc(S(=O)(=O)n2nccc2-c2c(-c3ccc(Cl)cc3)noc2C)cc1,i,i,-12*,-7,i,-0.71,i,i,36%*
CC(=O)Oc1ccc(/C=C(\NC(=O)c2ccco2)C(=O)NCc2ccco2)cc1,i,i,i,-3,i,1.4,.,.,.
O=C(CSc1nnc(C2CC2)n1CC1CCCO1)Nc1ccc(Cl)cc1 (stereo not drawn),i,i,i,-6,i,0.16,.,.,.
SMILES,KCNK3 block,KCNQ1 pot,KCNK9 block,hERG rescue,KCNQ1 inh,Kir21 block,KCNK9 inh conf,Kir2-1 spec,KCNK9 uninduced
Cc1ccc(-c2onc3ccc(C(=O)/C=C/N(C)C)cc23)cc1,i,i,i,-16,i,3.5,.,.,.
Cc1c(Cl)cccc1NC(=O)COC(=O)c1c2c(nc3ccccc13)CCN(Cc1ccccc1)C2,i,i,-12*,-9,i,2.1,60%*,i,32%*
O=C(CSc1n[nH]c(-c2ccncc2)n1)Nc1ccc(Cl)c(Cl)c1,i,i,i,-12,i,1,.,.,.
CC1CCCCN1C(=O)CSc1nc2cc3c(cc2c(=O)n1Cc1ccc2c(c1)OCO2)OCO3 (stereo not drawn),i,i,i,-18,i,-0.42,i,i,24%*
Nc1cc(=O)[nH]c(SCC(=O)N2CCN(S(=O)(=O)c3ccc4ccccc4c3)CC2)n1,i,i,i,-5,i,-2.6,.,.,.
Cc1ccccc1CN(C)CC(=O)Nc1ccccc1-c1ccccc1,i,i,-10*,-8,i,-5.6*,71%*,55%*,42%*
C=C(C)COc1ccc(-c2ncnc(C(F)(F)F)c2-c2ccccc2)c(O)c1,i,i,i,-1,i,-0.51,.,.,.

# Screens (PubChem BioAssay)
